Values after ≈ are worked out from the molar mass of the structure shown.
Columns and labels:
[1] = system: Mycobacterium tuberculosis; experiment: Antitubercular activity against Mycobacterium tuberculosis H37Rv incubated for 6 days by alamar blue assay; format: functional; details: 144 h, time 6 day
Summary of the method: (§1)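 MABA (protocol A): Mtb H37Rv grown in 7H9 with 10% OADC and 0.05% Tween-80 and used at mid-log phase. Compounds from DMSO stocks were serially diluted 2-fold, and the inoculum was set to OD600 0.005. Plates were incubated 6 days at 37 °C, then Alamar Blue was added for a further 24 h. MIC is the lowest concentration (μg mL−1) preventing the colour change.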

[2] = system: Mycobacterium tuberculosis; experiment: Antitubercular activity against Mycobacterium tuberculosis H37Rv by microplate alamar blue assay; format: functional; summary of the method: as §1
[3] = Cytotoxicity against human HepG2 cells assessed as reduction in cell viability at 20 uM incubated for 72 hrs by MTT assay relative to control; format: cell-based; details: read-out: INH
Summary of the method: (§2)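 MTT assay: cells were seeded at 2500/well and attached overnight to 70–90% confluency (HepG2 in RPMI-1640, WI-38 in DMEM, each with 10% FBS). Compound was given at 20 μM final with 0.5% DMSO for 72 h. MTT was applied for 4 h in the dark and the formazan dissolved in DMSO, with OD read at 570 nm. % inhibition is relative to the DMSO control, mean of triplicate.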

[4] = Cytotoxicity against human WI-38 cells assessed as reduction in cell viability at 20 uM incubated for 72 hrs by MTT assay relative to control; format: cell-based; details: read-out: INH; summary of the method: as §2
[5] = system: Mycobacterium tuberculosis; experiment: Antitubercular activity against Mycobacterium tuberculosis H37Rv infected in immune compromised GKO mouse assessed as spleen log CFU reduction; format: functional
[6] = system: Mycobacterium tuberculosis; experiment: Antitubercular activity against Mycobacterium tuberculosis H37Rv infected in immune compromised GKO mouse assessed as lung log CFU reduction; format: functional
[7] = system: Mycobacterium tuberculosis; experiment: Antitubercular activity against mid logarithmic stage Mycobacterium tuberculosis H37Rv incubated for 6 days by alamar blue assay; format: functional; details: 144 h, time 6 day
Summary of the method: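 Protocol B: the mid-log H37Rv culture (OD580 0.4) was diluted 1:100 and mixed with an equal volume of serially diluted compound (DMSO). After 6 days at 37 °C, Alamar blue plus 20% Tween 80 was added. Plates were read 24 h later at 570 nm against a 600 nm reference. Untreated inoculum wells gave the survival-inhibition curve, and rifampicin served as positive control.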

[8] = Therapeutic index, ratio of IC50 for human WI-38 cells to MIC for Mycobacterium tuberculosis H37Rv; format: toxicity; details: read-out: TI
[9] = system: WI-38; experiment: Cytotoxicity against human WI-38 cells assessed as reduction in cell viability incubated for 72 hrs by MTT assay; format: cell-based; details: WI-38, 72 h

Row | Structure (SMILES) | MIC99 [1] [µg/mL] | other results
1 | CN(C)c1cc2[nH]c(C3CCCC3)nc2cc1NC(=O)c1ccc(OC(F)(F)F)cc1 | 1.56 (≈ 3.61 µM) | –
2 | CCC(CC)c1nc2cc(NC(=O)c3ccc(F)cc3)c(N(C)C)cc2[nH]1 | 0.78 (≈ 2.12 µM) | –
3 | COc1ccc(CC(=O)Nc2cc3nc(CN(C)c4ccccc4)[nH]c3cc2N(C)C)cc1 | > 10 | –
4 | Cc1ccc(C(=O)Nc2cc3nc(Cc4ccccc4)[nH]c3cc2N(C)C)cc1 | 1.56 (≈ 4.06 µM) | –
5 | CN(C)c1cc2[nH]c(C3CCCC3)nc2cc1NC(=O)C1CCC1 | > 10 | –
6 | CN(C)c1cc2[nH]c(C3CCCCC3)nc2cc1NC(=O)c1ccc(OC(F)(F)F)cc1F | 0.16 (≈ 0.344 µM) | MIC [2]: 0.16 µg/mL (≈ 0.344 µM); cytotoxicity at 72 h, 20 µM [3]: 57%; cytotoxicity at 72 h, 20 µM [4]: 78%; Activity [5]: 3.9 log10CFU; Activity [6]: 5.7 log10CFU; MIC99 [7]: 0.019 µg/mL (≈ 0.0409 µM)
7 | CCC(CC)C(=O)Nc1cc2nc(Cc3ccccc3)[nH]c2cc1N(C)C | > 10 | –
8 | CCCCOC(=O)Nc1cc2nc(CN3CCCC3)[nH]c2cc1N(C)C | 2.4 (≈ 6.68 µM) | MIC99 [7]: 1.6 µg/mL (≈ 4.45 µM)
9 | CCCCOC(=O)Nc1cc2nc(Sc3ccccc3)[nH]c2cc1N(C)C | 0.31 (≈ 0.806 µM) | –
10 | CN(C)c1cc2[nH]c(Cc3ccccc3)nc2cc1NC(=O)c1ccc(OC(F)(F)F)cc1 | 1.25 (≈ 2.75 µM) | –
11 | CCCCOC(=O)Nc1cc2nc(SCC3CCCCC3)[nH]c2cc1N(C)C | 0.015 (≈ 0.0371 µM) | selectivity ratio [8]: > 100; cytotoxicity at 72 h, 20 µM [3]: 0%; IC50 [9]: 20 µM; cytotoxicity at 72 h, 20 µM [4]: 52%; MIC99 [7]: 0.0039 µg/mL (≈ 0.00964 µM)
12 | CCCCOC(=O)Nc1cc2nc(CN(CCC)CCC)[nH]c2cc1N(C)C | 0.16 (≈ 0.411 µM) | cytotoxicity at 72 h, 20 µM [3]: 0%; cytotoxicity at 72 h, 20 µM [4]: 4%
13 | CCCc1ccc(C(=O)Nc2cc3nc(CN(C)c4ccccc4)[nH]c3cc2N(C)C)cc1 | 5 (≈ 11.3 µM) | –
14 | CCC(CC)c1nc2cc(NC(=O)c3ccccc3OC)c(N(C)C)cc2[nH]1 | 1.56 (≈ 4.1 µM) | –
15 | CCC(CC)c1nc2cc(NC(=O)c3ccc(C)cc3)c(N(C)C)cc2[nH]1 | 0.5 (≈ 1.37 µM) | –
16 | CN(C)c1cc2[nH]c(CN(C)c3ccccc3)nc2cc1NC(=O)c1ccc(OC(F)(F)F)cc1F | 0.29 (≈ 0.578 µM) | cytotoxicity at 72 h, 20 µM [3]: 30%; cytotoxicity at 72 h, 20 µM [4]: 59%; MIC99 [7]: 0.19 µg/mL (≈ 0.379 µM)
17 | CCCCOC(=O)Nc1cc2nc(C(CC)CC)[nH]c2cc1N(C)C | 0.078 (≈ 0.225 µM) | cytotoxicity at 72 h, 20 µM [3]: 32%; cytotoxicity at 72 h, 20 µM [4]: 77%
18 | COc1ccc(C(=O)Nc2cc3nc(Cc4ccccc4)[nH]c3cc2N(C)C)cc1 | 1.25 (≈ 3.12 µM) | –
19 | CCCCOC(=O)Nc1cc2nc(SC3CCCCC3)[nH]c2cc1N(C)C | – | cytotoxicity at 72 h, 20 µM [3]: 50%; cytotoxicity at 72 h, 20 µM [4]: 87%; MIC99 [7]: < 0.0081 µg/mL

Row | Structure (SMILES) | MIC99 [1] [µg/mL] | other results
20 | CCC(CC)C(=O)Nc1cc2nc(C3CCCC3)[nH]c2cc1N(C)C | > 50 | –
21 | CCCCOC(=O)Nc1cc2nc(C3CCCCC3)[nH]c2cc1N(C)C | 0.06 (≈ 0.167 µM) | MIC99 [7]: 0.008 µg/mL (≈ 0.0223 µM)
22 | CCC(CC)c1nc2cc(NC(=O)c3ccc(F)cc3F)c(N(C)C)cc2[nH]1 | 0.71 (≈ 1.84 µM) | –
23 | CC(C)c1nc2cc(NC(=O)c3ccc(C(C)(C)C)cc3)c(N(C)C)cc2[nH]1 | 0.78 (≈ 2.06 µM) | –
24 | CN(C)c1cc2[nH]c(Cc3ccccc3)nc2cc1NC(=O)c1ccc(F)cc1 | 0.63 (≈ 1.62 µM) | –
25 | CN(C)c1cc2[nH]c(C3CCCC3)nc2cc1NC(=O)c1ccccc1 | 1.56 (≈ 4.48 µM) | –
26 | CN(C)c1cc2[nH]c(CN(C)c3ccccc3)nc2cc1NC(=O)c1ccc(F)cc1F | 1.25 (≈ 2.87 µM) | –
27 | CCCCOC(=O)Nc1cc2nc(C(C)C)[nH]c2cc1N(C)C | 1.25 (≈ 3.93 µM) | –
28 | CN(C)c1cc2[nH]c(C3CCOCC3)nc2cc1NC(=O)c1ccc(OC(F)(F)F)cc1F | 10 (≈ 21.4 µM) | –
29 | CN(C)c1cc2[nH]c(C3CCCC3)nc2cc1NC(=O)c1ccc(F)cc1F | 0.625 (≈ 1.63 µM) | –
30 | CN(C)c1cc2[nH]c(C3CCCCC3)nc2cc1NC(=O)c1ccc(C(F)(F)F)cc1F | – | MIC [2]: 0.16 µg/mL (≈ 0.357 µM); Activity [5]: 3.9 log10CFU; Activity [6]: 5.7 log10CFU
31 | CCC(CC)c1nc2cc(NC(=O)c3ccc(OC)c(OC)c3)c(N(C)C)cc2[nH]1 | 12.5 (≈ 30.4 µM) | –
32 | CCCCOC(=O)Nc1cc2nc(Cc3ccccc3)[nH]c2cc1N(C)C | < 0.078 | cytotoxicity at 72 h, 20 µM [3]: 80%; cytotoxicity at 72 h, 20 µM [4]: 93%
33 | Cc1ccc(C(=O)Nc2cc3nc(C4CCCC4)[nH]c3cc2N(C)C)cc1 | 0.625 (≈ 1.72 µM) | –
34 | CN(C)c1cc2[nH]c(Cc3ccccc3)nc2cc1NC(=O)C(C)(C)C | > 10 | –
35 | CN(C)c1cc2[nH]c(Cc3ccccc3)nc2cc1NC(=O)c1ccc(C(C)(C)C)cc1 | 0.33 (≈ 0.774 µM) | –
36 | CCCCOC(=O)Nc1cc2nc(-c3cccs3)[nH]c2cc1N(C)C | > 10 | –
37 | CCCCOC(=O)Nc1cc2nc(SC)[nH]c2cc1N(C)C | 9.6 (≈ 29.8 µM) | MIC99 [7]: 1.28 µg/mL (≈ 3.97 µM)
38 | CN(C)c1cc2[nH]c(Cc3ccccc3)nc2cc1NC(=O)c1ccccc1 | 1.25 (≈ 3.37 µM) | –

Row | Structure (SMILES) | MIC99 [1] [µg/mL] | other results
39 | COc1ccccc1C(=O)Nc1cc2nc(C3CCCC3)[nH]c2cc1N(C)C | 12.5 (≈ 33 µM) | –
40 | CCC(CC)c1nc2cc(NC(=O)c3ccccc3)c(N(C)C)cc2[nH]1 | 1.56 (≈ 4.45 µM) | –
41 | CCCCOC(=O)Nc1cc2nc(C3CCOCC3)[nH]c2cc1N(C)C | > 2.5 | –
42 | CN(C)c1cc2[nH]c(C3CCCC3)nc2cc1NC(=O)C(C)(C)C | 50 (≈ 152 µM) | –
43 | CN(C)c1cc2[nH]c(C3CCOCC3)nc2cc1NC(=O)c1ccc(OC(F)(F)F)cc1 | > 10 | –
44 | CCCCOC(=O)Nc1cc2nc(CN(C)c3ccccc3)[nH]c2cc1N(C)C | 0.16 (≈ 0.405 µM) | –
45 | CN(C)c1cc2[nH]c(C3CCCC3)nc2cc1NC(=O)c1ccc(F)cc1 | 0.78 (≈ 2.13 µM) | –
46 | CCCCOC(=O)Nc1cc2nc(SCC)[nH]c2cc1N(C)C | 1.2 (≈ 3.57 µM) | MIC99 [7]: 0.16 µg/mL (≈ 0.476 µM)
47 | Cc1ccc(C(=O)Nc2cc3nc(CN(C)c4ccccc4)[nH]c3cc2N(C)C)cc1 | 1.25 (≈ 3.02 µM) | –
48 | CCCCOC(=O)Nc1cc2nc(SC(C)C)[nH]c2cc1N(C)C | 0.31 (≈ 0.884 µM) | –
49 | CCCCOC(=O)Nc1cc2nc(SCc3ccccc3)[nH]c2cc1N(C)C | 0.31 (≈ 0.778 µM) | –
50 | CN(C)c1cc2[nH]c(Cc3ccccc3)nc2cc1NC(=O)c1ccc(F)cc1F | 0.63 (≈ 1.55 µM) | –
51 | CCCCOC(=O)Nc1cc2nc(C3CCCC3)[nH]c2cc1N(C)C | 0.31 (≈ 0.9 µM) | cytotoxicity at 72 h, 20 µM [3]: 42%; cytotoxicity at 72 h, 20 µM [4]: 86%
52 | COc1ccc(C(=O)Nc2cc3nc(C4CCCC4)[nH]c3cc2N(C)C)cc1 | 1.25 (≈ 3.3 µM) | –
53 | CCCCOC(=O)Nc1cc2nc(CN3CCCCC3)[nH]c2cc1N(C)C | 0.14 (≈ 0.375 µM) | cytotoxicity at 72 h, 20 µM [3]: 0%; cytotoxicity at 72 h, 20 µM [4]: 60%; MIC99 [7]: 0.09 µg/mL (≈ 0.241 µM)
54 | CN(C)c1cc2[nH]c(C3CCCC3)nc2cc1NC(=O)c1ccc(C(C)(C)C)cc1 | 0.78 (≈ 1.93 µM) | –
55 | CN(C)c1cc2[nH]c(CN(C)c3ccccc3)nc2cc1NC(=O)c1ccc(C(C)(C)C)cc1 | 2.5 (≈ 5.49 µM) | –
56 | CCC(CC)c1nc2cc(NC(=O)c3ccc(OC(F)(F)F)cc3)c(N(C)C)cc2[nH]1 | 0.31 (≈ 0.714 µM) | –
57 | CCCCOC(=O)Nc1cc2nc(CN3CCOCC3)[nH]c2cc1N(C)C | 2.4 (≈ 6.39 µM) | MIC99 [7]: 1.6 µg/mL (≈ 4.26 µM)
